The test system of test [1] is H9c2. Briefly: Cytoprotective activity against OGD-induced ischemic cell death in rat H9c2 cells assessed as cell death at 10 uM for 30 mins by DAPI analysis. The format is functional. In a few lines:
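H9c2 rat heart cells grown in DMEM with 10% FBS and penicillin/streptomycin at 37 °C in 5% CO2. Compound added 30 min before and during oxygen-glucose deprivation. Cells fixed with 0.5% Triton X-100 in PBS for 15 min, then DAPI-stained. Nuclei counted by fluorescence microscopy in three random fields of at least 300 cells to give % dead cells. Mean ± SEM.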

For test [2], the system named is H9c2. Kind of test: Cytoprotective activity against OGD-induced ischemic cell death in rat H9c2 cells assessed as cell death at 10 uM for 30 mins by LDH release assay. It counts as functional. In a few lines:
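H9c2 rat heart cells grown in DMEM with 10% FBS and penicillin/streptomycin at 37 °C in 5% CO2. Pretreated with compound for 30 min, then kept on compound during oxygen-glucose deprivation. Cell death read as LDH released, expressed as a percentage of LDH released by full lysis with 0.1% Triton X-100. Mean ± SEM; Student's t-test.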

The nature of test [3]: Cytoprotective activity against OGD-induced ischemic cell death in Sprague-Dawley rat primary cardiac myocytes assessed as inhibition of cell death treated for 6 hrs by counting DAPI-stained nuclei. The conditions noted are these: Cardiac muscle cell.

`COC(=O)c1oc2ccccc2c1NC(=O)CSc1ccc(N)cc1`: the figures for the Activity with H9c2 [1] and with H9c2 [2] were 16.54% and 40.15%, respectively.
Taken in the same sequence, the figures for `COC(=O)c1oc2ccccc2c1NC(=O)CSc1ccc(C)cc1` were 21.57% and 56.39%.
For `COC(=O)c1oc2ccccc2c1NC(=O)CSc1ccc(OC)cc1`, the Activity with H9c2 [1] is given as 9.73%; in the test with H9c2 [2], 40.34%. Also, the EC50 in test [3] amounted to 752 nM.
Taken in the same sequence, the figures for `COC(=O)c1oc2ccccc2c1NC(=O)CCSc1ccccn1` were 11.55%, 36.07% and 929 nM.
As for `COC(OC)[C@@]1(C)Oc2ccc(N)cc2[C@@H](N/C(=N/Cc2ccccc2)NC#N)[C@@H]1O`, the Activity in the test on H9c2 [1] is given as 15.54%; in the test on H9c2 [2] it was 43.33%. In addition, the EC50 in test [3] was 1110 nM.
Taken in the same sequence, the figures for `COC(=O)c1oc2cccc(Cl)c2c1NC(=O)CCSc1ccccn1` were 7.02%, 29.46% and 557 nM.
Consider `COC(=O)c1oc2ccccc2c1NC(=O)CCc1ccccc1`, for which the Activity in the test with H9c2 [1] was found to be 15.94%; with H9c2 [2], 38.72%.
Taken in the same sequence, the figures for `COC(=O)c1sc2ccccc2c1NC(=O)CSc1ccc(Br)cc1` were 13.92% and 41.31%.
For `COC(=O)c1oc2ccccc2c1NC(=O)CSc1ccc([N+](=O)[O-])cc1`, the Activity turned out to be 6.18% in the test with H9c2 [1] and 30.21% in the test on H9c2 [2]. In test [3], the EC50 is 532 nM.
For the compound `COC(=O)c1oc2ccccc2c1NC(=O)CNc1ccc(Br)cc1`, the figures for the Activity with H9c2 [1] and in the test with H9c2 [2] were 22.37% and 60.32%, respectively.
In the same order, the values of `COC(=O)c1oc2ccccc2c1NC(=O)CSc1ccccc1` are 15.97% and 40.93%.
For the compound `COC(=O)c1oc2ccccc2c1NC(=O)CSc1ccc(Br)cc1`, the Activity came to 10.59% in the test with H9c2 [1] and 32.39% in the test with H9c2 [2]. The EC50 in test [3] came out at 778 nM.
As to `COC(=O)c1oc2ccccc2c1NC(=O)CSc1cccc(Br)c1`, the Activity in the test with H9c2 [1] came to 16.85%; in the test with H9c2 [2] it was 39.51%.
Turning to `COC(=O)c1oc2cccc(Cl)c2c1NC(=O)CSc1ccc(Br)cc1`, the Activity with H9c2 [1] is listed as 8.94%; with H9c2 [2], 35.48%. In test [3], the EC50 came to 630 nM.
For the compound `COC(=O)c1oc2ccccc2c1NC(=O)CNc1ccccc1`, the Activity in the test with H9c2 [1] is given as 21.04%; with H9c2 [2] it was 62.76%.
Taken in the same sequence, the figures for `COC(=O)c1oc2ccccc2c1NC(=O)CSc1ccccc1Br` were 13.63% and 41.01%.
For `COC(=O)c1oc2ccccc2c1NC(=O)COc1ccc(Br)cc1`, the Activity worked out at 13.17% with H9c2 [1] and 36.17% in the test on H9c2 [2]. In addition, the EC50 in test [3] was 1180 nM.

Broadly, the EC50 is the concentration at which the effect is half-maximal.

The values are drawn from ChEMBL document CHEMBL1268997, “Synthesis and biological evaluation of 3-substituted-benzofuran-2-carboxylic esters as a novel class of ischemic cell death inhibitors” (Bioorg Med Chem Lett, 2010).
